The record followed here is ChEMBL document CHEMBL1142984, “Stabilization of G-quadruplex DNA and down-regulation of oncogene c-myc by quindoline derivatives” (J Med Chem, 2007).

One may read the IC50 as the concentration at which inhibition is half-maximal. High values mean weaker potency in that assay, low ones greater potency in that assay.

Active and inactive are the calls of the source. No cut-off for these calls is given here.

The nature of experiment [1]: Inhibition of Pu27 oligomer hybridization with Pu27rev at 18 uM by PCR stop assay. In outline:
(§1)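 Test oligomer plus complementary strand ([…]) in 1×PCR buffer with 0.16 mM dNTP, 2.5 U Taq and derivative […]. Cycling: 94 C 3 min, then 30 cycles of 94 C 30 s, 58 C 30 s, 72 C 30 s. Products run on 15% nondenaturing polyacrylamide in 1×TBE, silver stained; quadruplex stabilization blocks extension.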

Experiment [2] is described as follows: Inhibition of Pu27-13, 14 oligomer hybridization with Pu27rev at 36 uM by PCR stop assay. In outline:
as §1

The nature of experiment [3]: Stabilization of Pu27 oligomer by inducing G-quadruplex formation assessed as inhibition of hybridization with Pu27rev by PCR stop assay. The method in brief: as §1
For experiment [4], the system named is HepG2. Put plainly: Growth inhibition in HepG2 cells after 5 days. The format is functional, cell-based. Particulars: Homo sapiens, HepG2, 120 h. The method in brief: (§2)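 Hep G2 cells in RPMI-1640 with 10% FBS at 37 C, 5% CO2. About 5000 cells seeded; compound ([…], freshly dissolved) added 24 h after plating and re-added at day 5. Cell counts and viability by trypan blue exclusion daily, days 1 to 8. IC50 calculated at days 5 and 7 of treatment.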

The subject of experiment [5] is HepG2. As to the kind of experiment: Growth inhibition in HepG2 cells after 7 days. The settings on record: Homo sapiens, HepG2, 168 h. The format is functional, cell-based. The method in brief: as §2
Experiment [6] concerns HepG2. As to the kind of experiment: Inhibition of c-myc expression in HepG2 cells at 50 uM. The format is functional, cell-based. Particulars: Homo sapiens. In outline:
(§3)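 About 5 × 10^5 Hep G2 cells seeded, treated 24 h after plating with derivative (6.25 to 100 µM) for 24 h. Total RNA extracted and reverse transcribed at 42 C for 60 min. PCR used […], 500 µM dNTPs, 36 cycles (95/50/72 C, 1 min each). Products read on 1.5% agarose against β-actin.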

The next experiment deals with Ramos. Put plainly: Inhibition of c-myc expression in Ramos cells at 10 uM. The settings on record: Homo sapiens. It counts as functional, cell-based. In outline:
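Ramos cells (about 1 × 105 seeded) treated with derivative at […] and harvested 24 h later alongside untreated cells. RNA reverse transcribed at 42 C for 60 min. PCR used […], 36 cycles (95/50/72 C, 1 min each). Products resolved on 1.5% agarose.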

Experiment [7] in a line: Inhibition of Pu27 oligomer hybridization with Pu27rev at 6 uM by PCR stop assay. In outline:
as §1

Experiment [8] in a line: Inhibition of Pu27 oligomer hybridization with Pu27rev at 36 uM by PCR stop assay. In outline:
as §1

The subject of experiment [9] is HepG2. Put plainly: Inhibition of c-myc expression in HepG2 cells at 100 uM. It counts as functional, cell-based. The settings on record: Homo sapiens. The method in brief: as §3

With `CCN(CC)CCNc1c2ccccc2nc2c1oc1ccccc12`, the outcome in experiment [1] and in experiment [3] was Active. Moreover, the outcome in experiment [2] was inactive.
For `CN(C)CCCNc1c2ccccc2nc2c1oc1ccccc12`, the outcome in experiment [1] and in experiment [3] was Active. The result in experiment [2] was inactive.
As for `CN(C)CCNc1c2ccccc2nc2c1[nH]c1ccccc12`, the outcome in experiment [1] and in experiment [3] was Active. For the same compound, the result in [2] was inactive.
As to `CN(C)CCCNc1c2ccccc2nc2c1[nH]c1ccccc12`, the outcome in experiment [1] and in [3] was Active. Further, the result in experiment [2] was inactive.
On to `CCN(CC)CCNc1c2ccccc2nc2c1[nH]c1ccccc12`, for which the result in experiment [2] was inactive. In addition, the IC50 in the experiment with HepG2 [4] is 0.2 µM; with HepG2 [5], 0.3 µM. For the same compound, the result (in the experiment on HepG2 [6]; in the experiment on Ramos; in [3]; in experiment [7]) was Active.
On to `OCCNc1c2ccccc2nc2c1oc1ccccc12`, for which the outcome in [8] and in [3] was Active. In addition, the outcome in experiment [2] was inactive.
Take `CN(C)CCNc1c2ccccc2nc2c1oc1ccccc12`: the result in experiment [1] and in experiment [3] was Active. Moreover, the result in [2] was inactive.
In the case of `OCCCNc1c2ccccc2nc2c1[nH]c1ccccc12`, the result (in experiment [8]; in the experiment with HepG2 [9]; in the experiment with Ramos; in experiment [3]) was Active. In experiment [2], the outcome was inactive. Also, the IC50 with HepG2 [4] was found to be 1 µM; in the experiment on HepG2 [5] it was 1.3 µM.
With `OCCNc1c2ccccc2nc2c1[nH]c1ccccc12`, the result in experiment [8] and in experiment [3] was Active. Besides, the result in [2] was inactive.
For `OCCCNc1c2ccccc2nc2c1oc1ccccc12`, the outcome in experiment [8] and in [3] was Active. Also, the outcome in experiment [2] was inactive.
